In ChEMBL document CHEMBL1149384, “Identification of a novel spiropiperidine opioid receptor-like 1 antagonist class by a focused library approach featuring 3D-pharmacophore similarity” (J Med Chem, 2006):
pEC50, pIC50: −log10 of the molar value.

How the values were obtained:
Nociceptin receptor [1] = biological target: T1, Nociceptin receptor (Homo sapiens, UniProt P41146); test: Antagonist activity on nociceptin-induced [35S]GTP-gamma-S binding to ORL1 expressed in CHO cells; format: functional, cell-based
T1 sequence (P41146 whole entry): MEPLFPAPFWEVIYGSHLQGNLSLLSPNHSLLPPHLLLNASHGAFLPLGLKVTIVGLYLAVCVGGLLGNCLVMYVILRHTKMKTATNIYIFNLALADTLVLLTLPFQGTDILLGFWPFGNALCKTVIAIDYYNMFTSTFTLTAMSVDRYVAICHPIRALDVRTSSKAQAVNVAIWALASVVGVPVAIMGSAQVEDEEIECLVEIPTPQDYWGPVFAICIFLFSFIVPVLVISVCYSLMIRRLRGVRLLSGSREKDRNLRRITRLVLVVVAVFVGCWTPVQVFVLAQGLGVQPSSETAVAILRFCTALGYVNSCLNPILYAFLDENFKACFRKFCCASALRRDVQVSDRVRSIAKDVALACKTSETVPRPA
Summary of the method: (§1)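 [35S]GTPγS binding in membrane fractions from CHO cells stably expressing human ORL1. Antagonism: IC50 against nociceptin-stimulated binding. Agonism: EC50 relative to maximal binding produced by nociceptin. Means of three independent determinations, each in duplicate.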

Mu-type opioid receptor = Mu-type opioid receptor (Homo sapiens, UniProt P35372); test: Displacement of [3H]diprenorphin from cloned human mu opioid receptor expressed in CHO cells; format: cell-based
Mu-type opioid receptor, sequence (P35372 whole entry): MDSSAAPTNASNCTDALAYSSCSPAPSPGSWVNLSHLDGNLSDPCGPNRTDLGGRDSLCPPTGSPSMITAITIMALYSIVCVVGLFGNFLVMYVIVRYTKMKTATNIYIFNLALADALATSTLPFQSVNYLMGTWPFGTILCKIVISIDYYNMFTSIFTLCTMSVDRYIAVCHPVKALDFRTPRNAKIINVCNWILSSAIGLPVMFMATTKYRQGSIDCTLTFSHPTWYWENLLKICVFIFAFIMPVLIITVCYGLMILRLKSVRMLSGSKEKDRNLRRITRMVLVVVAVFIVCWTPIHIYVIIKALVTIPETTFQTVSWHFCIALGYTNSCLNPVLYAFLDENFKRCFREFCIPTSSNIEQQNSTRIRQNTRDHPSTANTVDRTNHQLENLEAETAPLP
Summary of the method: (§2)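 Radioligand displacement using membrane fractions of CHO cells stably expressing cloned human receptors. IC50 reported as mean of three independent determinations, each in duplicate.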

[2] = biological target: Kappa-type opioid receptor (Homo sapiens, UniProt P41145); test: Displacement of [3H]U-69593 from cloned human kappa opioid receptor expressed in CHO cells; format: cell-based; summary of the method: as §2
Kappa-type opioid receptor, sequence (P41145 whole entry): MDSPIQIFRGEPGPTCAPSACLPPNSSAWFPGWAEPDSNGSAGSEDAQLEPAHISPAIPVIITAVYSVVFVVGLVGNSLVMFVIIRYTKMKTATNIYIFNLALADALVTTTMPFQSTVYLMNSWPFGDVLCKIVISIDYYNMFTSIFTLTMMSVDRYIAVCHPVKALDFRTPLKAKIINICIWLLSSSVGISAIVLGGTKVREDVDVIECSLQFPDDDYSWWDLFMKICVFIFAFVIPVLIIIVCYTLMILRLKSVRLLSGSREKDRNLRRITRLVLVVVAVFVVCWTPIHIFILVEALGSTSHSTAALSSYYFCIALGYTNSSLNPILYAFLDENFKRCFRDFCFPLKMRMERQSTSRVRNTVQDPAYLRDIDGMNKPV

[3] = biological target: Delta-type opioid receptor (Homo sapiens, UniProt P41143); test: Displacement of [3H]naltrindole from cloned human delta opioid receptor expressed in CHO cells; format: cell-based; summary of the method: as §2
Delta-type opioid receptor, sequence (P41143 whole entry): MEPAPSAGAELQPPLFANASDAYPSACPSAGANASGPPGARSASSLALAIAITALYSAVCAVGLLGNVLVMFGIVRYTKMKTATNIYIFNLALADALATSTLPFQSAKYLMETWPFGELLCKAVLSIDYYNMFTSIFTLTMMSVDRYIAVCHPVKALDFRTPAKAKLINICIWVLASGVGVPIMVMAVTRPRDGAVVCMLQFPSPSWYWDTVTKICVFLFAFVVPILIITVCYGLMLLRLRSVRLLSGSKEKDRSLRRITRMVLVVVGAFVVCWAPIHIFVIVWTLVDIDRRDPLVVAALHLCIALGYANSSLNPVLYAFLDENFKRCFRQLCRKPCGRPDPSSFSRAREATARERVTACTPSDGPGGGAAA

Nociceptin receptor [4] = biological target: T1, Nociceptin receptor; test: Agonist activity on nociceptin-induced maximal [35S]GTP-gamma-S binding to ORL1 expressed in CHO cells; format: functional, cell-based; summary of the method: as §1
Nociceptin receptor [5] = biological target: T1, Nociceptin receptor; test: Displacement of [125I]Tyr-nociceptin from cloned human ORL1 expressed in CHO cells; format: cell-based; summary of the method: as §2
Mus musculus = test: Antagonist activity as % reversal against the reduction in locomotor activity produced by an ORL1 agonist in CD1 mice at 10 mg/kg, sc; format: functional; set-up: scale not given: the % may be the effect or the level left; conditions: route subcutaneous
Summary of the method: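 Mice given test agent 10 mg/kg sc against an ORL1 agonist that reduces locomotor activity. Activity counted over 60 min. Value is % reversal of the agonist response, mean ± SEM, n = 7–8 per group.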

Rattus norvegicus = test: Brain level in rat after administration of 10 mg/kg, sc; format: ADME, organism-based; set-up: dose 10 mg/kg, route subcutaneous; conditions: in vivo
Summary of the method: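 Rats dosed 10 mg/kg sc. Plasma and brain collected 1 h after dosing and drug concentration measured, n = 3 per group. Plasma in nM, brain in nmol/g brain.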

[6] = Distribution coefficient (LogD) between octanol and buffer; format: physicochemical

pIC50 (Nociceptin receptor [5]) | Compound | further results
7.92 | O=C(NCCCN1CCC2(CCc3ccccc32)CC1)[C@@H](O)Cc1ccccc1 | pIC50 (Nociceptin receptor [1]): 8.12; pIC50 (Mu-type opioid receptor): < 5.00; pIC50 [2]: 5.16; pIC50 [3]: < 5.00; pEC50 (Nociceptin receptor [4]): < 5.00
< 6.00 | O=C(Cc1ccccc1)C(=O)NCCCN1CCC2(CCc3ccccc32)CC1 | 
< 6.00 | O=C(NCCCN1CCC2(CCc3ccccc32)CC1)[C@@H]1CCCN1C(=O)c1ccccc1 | 
< 6.00 | O=C(NCCCN1CCC2(CCc3ccccc32)CC1)c1ncccc1C(O)c1ccccc1 (configuration not stated) | 
< 6.00 | CC(NC(=O)c1ccccc1)C(=O)NCCCN1CCC2(CCc3ccccc32)CC1 (configuration not stated) | 
< 6.00 | O=C(NCCCN1CCC2(CCc3ccccc32)CC1)C1CC1c1ccccc1 (configuration not stated) | 
6.14 | O=C(CCc1ccccc1)NCCCN1CCC2(CCc3ccccc32)CC1 | 
6.24 | O=C(NCCCN1CCC2(CCc3ccccc32)CC1)c1ccccc1C(O)c1ccccc1 (configuration not stated) | 
7.08 | O=C(NCCCN1CCC2(CCc3ccccc32)CC1)c1ccccc1OCc1ccccc1 | pIC50 (Nociceptin receptor [1]): 6.96; pIC50 (Mu-type opioid receptor): < 5.00; pIC50 [2]: 5.64; pIC50 [3]: < 5.00; pEC50 (Nociceptin receptor [4]): < 5.00
6.54 | O=C(CSc1nc2ccccc2s1)NCCCN1CCC2(CCc3ccccc32)CC1 | 
< 6.00 | O=C(NCCCN1CCC2(CCc3ccccc32)CC1)C1CCCCC1C(=O)Nc1ccccc1 (configuration not stated) | 
< 6.00 | CC1=Cc2ccccc2C1C(=O)NCCCN1CCC2(CCc3ccccc32)CC1 (configuration not stated) | 
< 6.00 | O=C(NCCCN1CCC2(CCc3ccccc32)CC1)C1(c2ccccc2)CCCC1 | 
6.77 | O=C(CSc1ccccc1)NCCCN1CCC2(CCc3ccccc32)CC1 | 
< 6.00 | O=C(NCCCN1CCC2(CCc3ccccc32)CC1)C(Cc1ccccc1)c1ccccc1 (configuration not stated) | 
< 6.00 | O=C(CC1Cc2ccccc2C1)NCCCN1CCC2(CCc3ccccc32)CC1 | 
6.47 | O=C(Cc1cccc(Oc2ccccc2)c1)NCCCN1CCC2(CCc3ccccc32)CC1 | 
< 6.00 | O=C(NCCCN1CCC2(CCc3ccccc32)CC1)C(=O)c1cnn(-c2ccccc2)c1C(F)(F)F | 
6.44 | O=C(CCc1c[nH]c2ccccc12)NCCCN1CCC2(CCc3ccccc32)CC1 | 
< 6.00 | O=C(/C=C/c1c[nH]c2ccccc12)NCCCN1CCC2(CCc3ccccc32)CC1 | 

pIC50 (Nociceptin receptor [5]) | Compound | further results
6.06 | CC(C)(Oc1ccc(Cl)cc1)C(=O)NCCCN1CCC2(CCc3ccccc32)CC1 | 
7.30 | O=C(NCCCN1CCC2(CCc3ccccc32)CC1)[C@H]1CCC(=O)N1Cc1ccccc1 | 
9.66 | O=C(NCCCN1CCC2(CCc3ccccc32)CC1)[C@H]1CCCN1Cc1ccccc1 | logD [6]: 2.7; pIC50 (Nociceptin receptor [1]): 9.92; pIC50 (Mu-type opioid receptor): 5.37; pIC50 [2]: 6.02; pIC50 [3]: < 5.00; pEC50 (Nociceptin receptor [4]): < 6.00
< 6.00 | O=C(NCCCN1CCC2(CCc3ccccc32)CC1)c1ncccc1-c1ccccc1 | 
< 6.00 | C[C@@H](O)[C@H](NC(=O)c1ccccc1)C(=O)NCCCN1CCC2(CCc3ccccc32)CC1 | 
< 6.00 | O=C(NCCCN1CCC2(CCc3ccccc32)CC1)c1ccc(-c2ccc(Cl)cc2)o1 | 
< 6.00 | Cc1ccc(C(=O)/C=C/C(=O)NCCCN2CCC3(CCc4ccccc43)CC2)cc1 | 
< 6.00 | O=C(NCCCN1CCC2(CCc3ccccc32)CC1)c1ncccc1Oc1ccccc1 | 
< 6.00 | O=C(NCCCN1CCC2(CCc3ccccc32)CC1)C1Cc2ccccc2C1 | 
< 6.00 | CC(Oc1ccc(Cl)cc1Cl)C(=O)NCCCN1CCC2(CCc3ccccc32)CC1 (configuration not stated) | 
8.09 | O=C(NCCCN1CCC2(CCc3ccccc32)CC1)c1ccccc1Oc1ccccc1 | pIC50 (Nociceptin receptor [1]): 8.40; pIC50 (Mu-type opioid receptor): < 5.00; pIC50 [2]: 5.02; pIC50 [3]: < 5.00; pEC50 (Nociceptin receptor [4]): < 5.00
< 6.00 | O=C(N[C@H]1CCCC[C@H]1C(=O)NCCCN1CCC2(CCc3ccccc32)CC1)c1ccccc1 | 
7.62 | O=C(NCCCN1CCC2(CCc3ccccc32)CC1)[C@H]1COC(=O)N1Cc1ccccc1 | 
< 6.00 | O=C(NCCCN1CCC2(CCc3ccccc32)CC1)C1CCN(c2ncccn2)CC1 | 
6.20 | O=C(NCCCN1CCC2(CCc3ccccc32)CC1)C1(c2ccccc2)CCCCC1 | 
< 6.00 | O=C(Cc1ccc2c(c1)OCO2)C(=O)NCCCN1CCC2(CCc3ccccc32)CC1 | 
< 6.00 | O=C(NCCCN1CCC2(CCc3ccccc32)CC1)C1CCc2ccccc2C1 (configuration not stated) | 
< 6.00 | O=C(NCCCN1CCC2(CCc3ccccc32)CC1)c1cccc(Oc2ccccc2)c1 | 
< 6.00 | O=C(Cc1ccccc1)NCCCN1CCC2(CCc3ccccc32)CC1 | 
< 6.00 | CC(=O)N/C(=C\c1ccccc1)C(=O)NCCCN1CCC2(CCc3ccccc32)CC1 | 

pIC50 (Nociceptin receptor [5]) | Compound | further results
< 6.00 | O=C(NCCCN1CCC2(CCc3ccccc32)CC1)C1Cc2ccccc21 (configuration not stated) | 
< 6.00 | COC(C(=O)NCCCN1CCC2(CCc3ccccc32)CC1)c1ccccc1 (configuration not stated) | 
< 6.00 | O=C(NCCCN1CCC2(CCc3ccccc32)CC1)c1cccc2c1Cc1ccccc1-2 | 
< 6.00 | O=C(NCCCN1CCC2(CCc3ccccc32)CC1)c1cc(=O)c2ccccc2o1 | 
7.33 | O=C(NCCCN1CCC2(CCc3ccccc32)CC1)[C@@H]1CCCN1Cc1ccccc1 | pIC50 (Nociceptin receptor [1]): 7.38; pIC50 (Mu-type opioid receptor): < 5.00; pIC50 [2]: 5.10; pIC50 [3]: < 5.00; pEC50 (Nociceptin receptor [4]): < 5.00
< 6.00 | O=C(Cc1ccc2ccccc2c1)NCCCN1CCC2(CCc3ccccc32)CC1 | 
< 6.00 | O=C1CC(C(=O)NCCCN2CCC3(CCc4ccccc43)CC2)c2ccccc21 (configuration not stated) | 
< 6.00 | O=C(Cc1cccc2ccccc12)NCCCN1CCC2(CCc3ccccc32)CC1 | 
< 6.00 | O=C(NCCCN1CCC2(CCc3ccccc32)CC1)[C@H](O)Cc1ccccc1 | 
< 6.00 | CN(CC(=O)NCCCN1CCC2(CCc3ccccc32)CC1)C(=O)c1ccccc1 | 
< 6.00 | COc1ccc2c(c1)CC(CC(=O)NCCCN1CCC3(CCc4ccccc43)CC1)C2=O (configuration not stated) | 
< 6.00 | Cc1onc(-c2ccccc2)c1C(=O)NCCCN1CCC2(CCc3ccccc32)CC1 | 
< 6.00 | CC(C)(C)OC(=O)NC1(C(=O)NCCCN2CCC3(CCc4ccccc43)CC2)CCCCC1 | 
< 6.00 | CC(C)(C)C(Cc1ccccc1)C(=O)NCCCN1CCC2(CCc3ccccc32)CC1 (configuration not stated) | 
< 6.00 | O=C(N[C@H]1CCCC[C@@H]1C(=O)NCCCN1CCC2(CCc3ccccc32)CC1)c1ccccc1 | 
8.00 | O=C(NCCCN1CCC2(CCc3ccccc32)CC1)c1ccccc1-c1ccccc1 | logD [6]: 3.1; pIC50 (Nociceptin receptor [1]): 8.08; pIC50 (Mu-type opioid receptor): < 5.00; pIC50 [2]: 5.43; pIC50 [3]: < 5.00; pEC50 (Nociceptin receptor [4]): < 5.00
6.27 | O=C(/C=C/c1ccccc1)NCCCN1CCC2(CCc3ccccc32)CC1 | 
6.46 | O=C(CCCc1ccccc1)NCCCN1CCC2(CCc3ccccc32)CC1 | 
< 6.00 | O=C(NCCCN1CCC2(CCc3ccccc32)CC1)C1Cc2ccccc2N1c1ccccc1 (configuration not stated) | 
< 6.00 | COc1ccccc1/C=C\C(=O)NCCCN1CCC2(CCc3ccccc32)CC1 | 

Compound | pIC50 (Nociceptin receptor [5]) | further results
O=C(NCCCN1CCC2(CCc3ccccc32)CC1)C(O)(c1ccccc1)C1CCCCC1 (configuration not stated) | < 6.00 | 
O=C(NCCCN1CCC2(CC1)OCc1ccccc12)[C@H]1CCCN1Cc1ccccc1 | 9.57 | pIC50 (Nociceptin receptor [1]): 9.82; Activity (Mus musculus): 88%; pIC50 (Mu-type opioid receptor): 5.17; pIC50 [2]: 5.60; pIC50 [3]: < 5.00; pEC50 (Nociceptin receptor [4]): < 6.00; Activity (Rattus norvegicus): 4.37 nM/g
O=C(NCCCN1CCC2(CCc3ccccc32)CC1)c1ccccc1Nc1ccccc1 | 6.64 | 
O=C(NCCCN1CCC2(CCc3ccccc32)CC1)c1ccccc1Cc1ccccc1 | 7.68 | 
O=C(NCCCN1CCC2(CCc3ccccc32)CC1)C(=O)c1c[nH]c2ccccc12 | 6.48 | 
O=C(NCCCN1CCC2(CCc3ccccc32)CC1)[C@H]1COCN1C(=O)OCc1ccccc1 | 6.88 | 
O=C1N[C@@H](Cc2ccccc2)[C@@H](C(=O)NCCCN2CCC3(CCc4ccccc43)CC2)O1 | 7.52 | 
CC(Oc1ccccc1)C(=O)NCCCN1CCC2(CCc3ccccc32)CC1 (configuration not stated) | 6.05 | 
